We go through 1 compound from ChEMBL document CHEMBL4673249, “Anticancer Effects of Honokiol via Mitochondrial Dysfunction Are Strongly Enhanced by the Mitochondria-Targeting Carrier Berberine” (J Med Chem, 2020).

Molecules are shown by their SMILES. Active and inactive are the calls of the source. No cut-off for these calls is given here.

The subject of series [1] is A2780. The series is described as follows: Antiproliferative activity against human A2780 cells assessed as reduction in cell viability after 48 hrs by MTT assay. As to conditions: A2780, 48 h. It counts as functional, cell-based. The gist of the method:
(§1)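 Cell lines grown at 37 °C in 5% CO2: A2780, A549, HL7702 and PC3 in RPMI 1640; HT29 in McCoy's 5A; HepG2 and PANC-1 in DMEM; all media with 10% FBS and penicillin/streptomycin. Cells seeded and left overnight, then exposed to compound for 48 h. MTT (5 mg/mL solution) added for 4 h at 37 °C, formazan dissolved in DMSO, absorbance read at 570 nm. IC50 taken from viability; run in triplicate.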
On the technique in general: Formazan colour is commonly taken as a measure of viable cells.

In the next series the test system is PANC-1. The series can be described thus: Antiproliferative activity against human PANC1 cells assessed as reduction in cell viability after 48 hrs by MTT assay. It counts as functional, cell-based. The following applies: PANC-1, 48 h. The gist of the method: as §1
A further series concerns L02. The series is described as follows: Antiproliferative activity against human L02 cells assessed as reduction in cell viability after 48 hrs by MTT assay. The following applies: L02, 48 h. It counts as cell-based. The method in brief: as §1
The test system of series [2] is HepG2. The series is described as follows: Induction of ROS generation in human HepG2 cells after 24 hrs by DCFH-DA staining based flow cytometric analysis. Type of series: functional, cell-based. The gist of the method: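 HepG2 cells treated for the stated time, then loaded with 10 μM DCFH-DA in FBS-free medium for 30 min in the dark. Washed twice with PBS, trypsinized, pelleted at 1200 rpm for 5 min, resuspended in PBS and read by flow cytometry. Kit Rosup reagent served as positive agent.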
For orientation: A flow cytometer gives signals particle by particle.

Series [3] relates to HepG2. The series is described as follows: Induction of autophagy in human HepG2 cells assessed as effect on LC3-2 protein expression at 3 uM after 24 hrs by Western blot analysis. Type of series: functional, cell-based. The method in brief:
(§2)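 HepG2 cells lysed in RIPA on ice for 20 min; protein measured by BCA. Lysates run on 10% SDS-PAGE and transferred to PVDF. Membranes blocked in 5% nonfat milk/TBST for 2 h, incubated with primary antibodies overnight at 4 °C, then HRP secondary antibody; bands detected by ECL.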

Series [4] concerns HepG2. The series can be described thus: Induction of cell death in human HepG2 cells at 3 uM after 12 hrs in presence of Nec-1 by MTT assay. It counts as functional, cell-based. The gist of the method: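 HepG2 cells pretreated with Nec-1 (30 μM) for 2 h, then given 3 μM. Viability measured by MTT with absorbance read at 570 nm.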
Series [5] has as its system HepG2. The series is described as follows: Induction of apoptosis in human HepG2 cells assessed as late apoptotic cells at 4 uM after 24 hrs by annexin V/propidium iodide staining based flow cytometric analysis (reference value: 3.22%). Type of series: functional.
The test system of series [6] is HepG2. The series can be described thus: Induction of apoptosis in human HepG2 cells assessed as early apoptotic cells at 4 uM after 24 hrs by annexin V/propidium iodide staining based flow cytometric analysis (reference value: 1.29%). It counts as functional.
Series [7] relates to HepG2. The series is described as follows: Induction of apoptosis in human HepG2 cells assessed as increase in cleaved-PARP protein expression at 1 to 4 uM after 24 hrs by Western blot analysis. The following applies: dose 1-4 µM. Type of series: functional, cell-based. The gist of the method:
as §2
Background: A western blot detects proteins with antibodies after separation by electrophoresis.

For series [8], the system named is HepG2. The series is described as follows: Induction of apoptosis in human HepG2 cells assessed as decrease in pro-caspase 12 protein expression at 1 to 4 uM after 24 hrs by Western blot analysis. It counts as functional, cell-based. As to conditions: dose 1-4 µM. The gist of the method:
as §2

Series [9] deals with HepG2. The series is described as follows: Induction of apoptosis in human HepG2 cells assessed as increase in cleaved-caspase 8 protein expression at 1 to 4 uM after 24 hrs by Western blot analysis. As to conditions: dose 1-4 µM. Type of series: functional, cell-based. The gist of the method:
as §2

The nature of series [10]: Ratio of HN drug uptake to test compound drug uptake in human HepG2 cells at 5 uM after 12 hrs by HPLC analysis. As to conditions: hepg2, 12 h. Type of series: ADME, cell-based. The method in brief: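 HepG2 cells treated with 5 μM compound or honokiol for 12 h. Mitochondria isolated with a kit by centrifugation at 600g then 11000g, 4 °C, 10 min each. Whole-cell and mitochondrial drug measured by HPLC on a C18 column, methanol-0.1% acetic acid (80:20), at 265 nm (derivative) and 210 nm (honokiol). Run thrice.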

In series [11] the test system is HepG2. The series is described as follows: Induction of mitochondrial morphological changes in human HepG2 cells assessed as dilation of mitochondria by measuring vacuoles at 3 uM measured up to 30 hrs […] by TEM analysis. It counts as functional, cell-based. As to conditions: time hrs <=30. The gist of the method: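 HepG2 cells given 3 μM for 15 h or 30 h, then fixed in 2.5% glutaraldehyde at 4 °C overnight. Dehydrated through graded alcohols, embedded in resin and examined by transmission electron microscopy.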

For series [12], the system named is A2780. The series is described as follows: Induction of morphological changes in human A2780 cells assessed as accumulation of cytoplasmic vacuoles at 4 uM after 24 hrs by optical microscopic method. It counts as functional, cell-based.
For series [13], the system named is HepG2. The series is described as follows: Induction of mitochondrial dysfunction in human HepG2 cells assessed as dispersive puncta formation at 2 to 4 uM after 12 hrs by calcein-AM staining based fluorescence microscopic analysis. It counts as functional, cell-based. The following applies: dose 2-4 µM. The gist of the method: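 HepG2 cells in glass-bottom plates treated for 12 h. Co-loaded with 1.5 μM calcein-AM and 5 mM CoCl2 in DMEM at 37 °C for 20 min; CoCl2 quenches cytosolic calcein. Washed three times with PBS and imaged by fluorescence microscopy through a 525-nm bandpass filter.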

The test system of series [14] is HepG2. The series can be described thus: Induction of mitochondrial morphological changes in human HepG2 cells assessed as dilation of mitochondria at 3 uM measured after 12 hrs by MitoTracker red CMXRos by confocal microscopic method. Type of series: functional, cell-based. The gist of the method: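 HepG2 cells stained with MitoTracker Red CMXRos; fluorescence and phase-contrast images taken by laser confocal microscopy.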

Series [15] has as its system HepG2. The series can be described thus: Induction of apoptosis in human HepG2 cells assessed as viable cells at 4 uM after 24 hrs in presence of z-VAD-fmk by annexin V/propidium iodide staining based flow cytometric analysis (reference value: 92.8%). It counts as functional. As to conditions: read-out: Activity.

The IC50 is the midpoint of a concentration-inhibition curve. For the compound `C=CCc1ccc(O)c(-c2ccc(OCCCCCc3c4[n+](cc5c(OC)c(OC)ccc35)CCc3cc5c(cc3-4)OCO5)c(CC=C)c2)c1.[I-]`, the IC50 came to 2.22 µM with A2780 [1], 3.34 µM in the series on PANC-1 and 4.61 µM in the series with L02. Also, the Activity entry was “Dose-dependent effect” in the series with HepG2 [2], 17.6% with HepG2 [5] and 7.91% in the series on HepG2 [6]. Also, the outcome with HepG2 [3] was inactive. Also, the outcome with HepG2 [4], in the series with HepG2 [7], in the series on HepG2 [8], in the series on HepG2 [9], with HepG2 [11] and in the series with A2780 [12] was Active. For the same compound, the result in the series on HepG2 [13] and with HepG2 [14] was Active. In addition, the Ratio in series [10] is listed as 2.5. The viability at 4 µM in the series on HepG2 [15] was 73%.
